Results on 13 compounds are retold here after PubChem BioAssay.

A short description of assay [1]: inhibitors of TNFa-induced NFkB p65 translocation, primary screen, imaging, HUVEC, MLSMR starter and 10KST1 sets (AID 438;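 active = inhibition above 20% together with a positive visual image hit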;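 also: compound added about 3h40 before a 20 min TNFalpha stimulation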;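 as to inhibition: signal is the nuclear over cytoplasmic p65 intensity ratio per well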). As to conditions: HUVEC TNFa-induced p65 nuclear translocation; cell count: measured here: nuclei count (cytotoxicity indicator), at 2.08 µM; inhibition: at 2 µM, stronger effect = higher value, 0% TNFa-plus-vehicle, 100% no-TNFa wells.
A short description of assay [2]: endothelial E-selectin expression blockers – imaging, HUVEC, immunofluorescence, MLSMR starter and 10KST1 sets, primary screen (AID 487;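 active = visually confirmed hit in the image check and inhibition above 20%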;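 as to inhibition: signal is fraction of cell area covered by stained E-selectin grains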;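 as to nuclei count: 100% = median nuclei count of all wells on the same plate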). As to conditions: HUVEC TNFalpha-induced E-selectin immunofluorescence imaging, at 2 µM; inhibition: stronger effect = higher value; nuclei count: measured here: cell number, toxicity.
Assay [3] in a line: Primary imaging screen for DUSP6 inhibitors that restore phospho-Erk in transfected HeLa cells, chemical complementation (AID 609).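 As to inhibition: phospho-Erk level distribution per well compared with pooled transfected vehicle control wells.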 As to conditions: HeLa MKP-3 transfected, phospho-Erk imaging KS statistic, at 10 µM, cells stimulated with TPA for 15 min.
Assay [4] addresses Dual specificity protein phosphatase 6 (Homo sapiens) (UniProt Q16828). The description is as above. The note with it: HeLa MKP-3 transfected, phospho-Erk imaging KS statistic; at 10 µM; stronger effect = higher value; cells stimulated with TPA for 15 min.
Assay [5] deals with Voltage-gated potassium channel subunit beta-2 (Rattus norvegicus) (UniProt P62483). The assay is described as follows: inhibitors of rat Kvbeta2 reductase activity – biochemical, NADPH fluorescence, primary screen (AID 622;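 active = fluorescence slope higher than the sample average by over 3 SD, cut at about -0.22 in these data, passing the limit was not always enough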;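 also: slope of raw intensity against log time taken from 70 to 1610 s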). As to conditions: recombinant KvBeta, 4-cyanobenzaldehyde reduction, at 10 µM, stronger effect = higher value.
Assay [6] has the same target. The assay is described as follows: enhancers of rat Kvbeta2 NADPH turnover – biochemical, NADPH fluorescence, primary screen (AID 623;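 active = NADPH fluorescence slope more negative than the mean of all samples by about 3 SD, 99.7% confidence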;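 also: fluorescence intensity change per second fitted from 20 to 320 s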). As to conditions: Recombinant KvBeta, NADPH fluorescence decrease slope, 10 min; at 10 µM; stronger effect = lower value.
Assay [7] deals with Muscarinic acetylcholine receptor M4 (Homo sapiens) (UniProt P08173). The assay is described as follows: M4-linked GIRK flux change, two-sided – cell-based, HEK293 M4/GIRK, thallium flux, BTC-AM, M4 allosteric agonist project, primary screen (AID 625;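 active = fluorescence slope after compound addition differing from the mean of all tested samples at 99.7% confidence, mostly higher but some lower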;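 also: thallium influx through GIRK channels coupled to M4 in HEK293 cells with BTC-AM dye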). The note with it: at 10 µM, actives lie on both sides. The method, boiled down: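 System: HEK293 cells with M4 receptor and GIRK channels | Incubation: Cells overnight at 37 °C, BTC-AM loading 1 h, reads 2 min total | Technique: Kinetic BTC-AM fluorescence sampled at 1 Hz, 10 s pre-addition baseline | Measure: Post-addition slope, 15–24 s, of baseline-normalized fluorescence | Control set: Carbachol positive, DMSO negative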

Assay [8] can be described thus: inhibitors of larval lipid processing in zebrafish, primary screen, whole organism, PED6 fluorescence, gall bladder and intestine (AID 686;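 active = a full or partial loss of lipid-probe fluorescence in the fish gall bladder, intestine or both, judged by eye; inactive = no fluorescence loss, or compound toxic to the fish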;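 also: larvae 5 to 7 days old with five fish per well; signal comes from phospholipase A2 cleavage of quenched PED6 carried via bile; overnight exposure to compound and PED6 before scoring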). As to conditions: Zebrafish larvae PED6 lipid processing, fluorescence scoring; screened at 20 µM (by protocol). In short, it runs like this: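 Test system – live zebrafish larvae aged 5-7 days, whole organism · Buffer or medium – E3 fish medium · Reagent – quenched phospholipase substrate PED6, 100 nM final, ingested by larvae · Doses – 20 µM single dose · Incubation – overnight compound and PED6 incubation · Technique – visual fluorescence microscopy scoring of gall bladder, gut · Read-out basis – visual per-well fluorescence inhibition score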

Assay [9] can be described thus: loss of swimming-algae plug formation – whole organism, Chlamydomonas reinhardtii, WT vs cilia-less mutant, absorbance, 96-well, primary screen (AID 463189;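 active = inhibition at or above 50% relative to wild type and mutant plate controls; inactive = inhibition below 50%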;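 also: 0% = wild type cc124 cells in DMSO and 100% = ciliumless bld1 mutant cells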). As to conditions: Chlamydomonas reinhardtii gravitaxis, OD600 absorbance, 2 days; at 10 µM; stronger effect = higher value.
[10] abbreviates: measured here: cell density z-score.
The mark [11] stands for this setting: measured here: nuclear c-Myc green intensity z-score.
[12] abbreviates: measured here: nuclear pErk red intensity z-score, stronger effect = higher value.

Structures are written as SMILES. The source made the active and inactive calls.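 The calls were made as follows, unless noted: active = compounds giving at least 50% inhibition in the cell-based MKP-3 phosphatase rescue imaging test; inactive = the rest.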

Sequence of Dual specificity protein phosphatase 6 (Homo sapiens) (Q16828 whole entry, looked up): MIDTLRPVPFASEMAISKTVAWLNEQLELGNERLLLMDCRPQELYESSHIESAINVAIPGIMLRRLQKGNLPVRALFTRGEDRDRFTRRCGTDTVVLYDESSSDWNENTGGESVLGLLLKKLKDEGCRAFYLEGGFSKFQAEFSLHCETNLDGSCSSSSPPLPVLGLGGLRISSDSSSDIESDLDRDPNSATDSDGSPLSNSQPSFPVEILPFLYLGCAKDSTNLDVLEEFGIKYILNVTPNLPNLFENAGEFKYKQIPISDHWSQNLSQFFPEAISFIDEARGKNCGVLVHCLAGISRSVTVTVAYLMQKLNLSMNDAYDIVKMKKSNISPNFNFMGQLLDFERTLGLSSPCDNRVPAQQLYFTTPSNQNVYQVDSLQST
Sequence of Muscarinic acetylcholine receptor M4 (Homo sapiens) (P08173 whole entry, looked up): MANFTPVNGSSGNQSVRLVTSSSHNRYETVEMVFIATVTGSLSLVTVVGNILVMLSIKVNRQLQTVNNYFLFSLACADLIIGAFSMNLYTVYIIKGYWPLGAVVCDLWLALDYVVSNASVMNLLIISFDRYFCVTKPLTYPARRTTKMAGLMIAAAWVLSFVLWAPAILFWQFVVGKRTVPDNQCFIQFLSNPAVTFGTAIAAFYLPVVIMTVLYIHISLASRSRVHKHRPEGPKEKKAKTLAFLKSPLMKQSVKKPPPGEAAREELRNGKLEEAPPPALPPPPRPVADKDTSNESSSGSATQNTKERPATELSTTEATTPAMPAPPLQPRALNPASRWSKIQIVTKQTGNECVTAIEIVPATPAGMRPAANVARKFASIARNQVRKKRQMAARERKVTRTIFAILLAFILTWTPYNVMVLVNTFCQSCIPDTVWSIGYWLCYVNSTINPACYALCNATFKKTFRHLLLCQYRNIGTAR
Sequence of Voltage-gated potassium channel subunit beta-2 (Rattus norvegicus) (P62483 whole entry, looked up): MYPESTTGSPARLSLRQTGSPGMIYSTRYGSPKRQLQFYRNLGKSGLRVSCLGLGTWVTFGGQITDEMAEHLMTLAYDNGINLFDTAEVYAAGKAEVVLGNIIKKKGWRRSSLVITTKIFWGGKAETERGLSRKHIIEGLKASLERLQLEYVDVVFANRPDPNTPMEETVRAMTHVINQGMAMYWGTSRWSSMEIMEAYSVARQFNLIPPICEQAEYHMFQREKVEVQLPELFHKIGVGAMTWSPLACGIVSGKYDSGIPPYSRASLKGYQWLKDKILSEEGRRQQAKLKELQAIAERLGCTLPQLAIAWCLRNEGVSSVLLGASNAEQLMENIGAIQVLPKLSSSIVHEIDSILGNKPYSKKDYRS

Take `CCOc1ccc(-c2nc(C#N)c(N3CCN(CC)CC3)o2)cc1`: the cell count in [1] came to 416. Moreover, the inhibition – broadly, the relative decrease from the control value, in per cent – is 0.1% (inactive) in assay [1], -29.1% (inactive) in assay [2], -2.69% (inactive) in assay [4] and 5.29% (inactive) in assay [9]. Besides, the nuclei count in assay [2] amounted to 129%. Further, the z-score in [3] (setting [10]) came out at 0.554; in assay [3] (setting [11]), 0.103; in assay [3] (setting [12]), 0.968. The fluorescence slope in assay [5] was -0.498 (inactive); in assay [7], 0.00446 (inactive). In addition, in [6], the NADPH fluorescence slope is -0.00012 (inactive). In addition, in assay [8], the compound was classed as inactive.

On to `CC1(C)Cc2c(c(N3CCOCC3)nc3sc4c(=O)[nH]cnc4c23)CS1`, for which, in assay [1], the cell count turned out to be 493. Besides, the inhibition in assay [1] was -5.7% (inactive); in assay [2], 10.3% (inactive); in assay [4], 7.93% (inactive); in assay [9], 28.7% (inactive). Besides, in assay [2], the nuclei count amounted to 100%. Also, the z-score is -0.312 in [3] (setting [10]), 0.705 in assay [3] (setting [11]) and 1.1 in assay [3] (setting [12]). Also, the fluorescence slope was -0.44 (inactive) in assay [5] and 0.00568 (inactive) in assay [7]. Besides, the NADPH fluorescence slope in assay [6] was -1.9e-05 (inactive). The result in assay [8] was inactive.

With `COc1ccc(/C(O)=C2/C(=O)C(=O)N(Cc3ccco3)C2c2cccs2)cc1` (centres undefined), the cell count in assay [1] was 651. Moreover, the inhibition is 89.9% (active) in assay [1], -68.9% (inactive) in [2], 3.42% (inactive) in assay [4] and 1.62% (inactive) in assay [9]. The nuclei count in [2] was 157%. Besides, the z-score in assay [3] (setting [10]) was 1.37; in assay [3] (setting [11]), -0.407; in assay [3] (setting [12]), -1.07. Moreover, the figures for the fluorescence slope in assay [5] and in [7] were -0.435 (inactive) and 0.00532 (inactive), respectively. Also, in [6], the NADPH fluorescence slope is -4.8e-05 (inactive). Moreover, the outcome in [8] was inactive.

Turning to `CC(C)Sc1nnc2n(CCc3ccccc3)c(=O)c3c4c(sc3n12)COC(C)(C)C4`, the cell count in assay [1] was 532. Further, the inhibition in assay [1] is -8% (inactive); in [2], -61.3% (inactive); in assay [4] it was 7.93% (inactive); in assay [9], 19% (inactive). This compound yielded a nuclei count in assay [2] of 139%. The z-score in assay [3] (setting [10]) is 0.633; in assay [3] (setting [11]), -0.0361; in assay [3] (setting [12]), -0.58. The fluorescence slope was -0.435 (inactive) in assay [5] and 0.00702 (inactive) in assay [7]. Also, in [6], the NADPH fluorescence slope was -2.4e-05 (inactive). Further, the call in assay [8] was inactive.

As for `Cc1cc(C(=O)O)c(CSc2ncn[nH]2)o1`, the cell count in assay [1] stood at 652. For the same compound, the inhibition is -7.4% (inactive) in assay [1], -48.6% (inactive) in assay [2], -5.81% (inactive) in assay [4] and -11% (inactive) in [9]. In addition, the nuclei count in [2] is 174%. Moreover, the z-score in assay [3] (setting [10]) is -1.18; in assay [3] (setting [11]) it was 1.91; in [3] (setting [12]), 1.7. The fluorescence slope is -0.455 (inactive) in [5] and 0.0045 (inactive) in [7]. The NADPH fluorescence slope in assay [6] was -0.000158 (inactive). The compound was called inactive in assay [8].

For the compound `Cc1cc(=O)oc2c(CN3CCCCC3)c(O)c(Cl)cc12`, the cell count in [1] worked out at 703. For the same compound, the inhibition in [1] was -7.3% (inactive); in assay [2] it was -40.4% (inactive); in assay [4] it was 7.83% (inactive); in assay [9], 15.8% (inactive). In assay [2], this compound registered a nuclei count of 146%. Further, the results for the z-score in [3] (setting [10]), in assay [3] (setting [11]) and in [3] (setting [12]) were 0.085, 0.889 and -2.46, respectively. For the same compound, the figures for the fluorescence slope in [5] and in assay [7] were -0.0387 (inactive) and 0.0046 (inactive), respectively. For the same compound, in assay [6], the NADPH fluorescence slope was -0.000132 (inactive). In addition, the compound was called inactive in [8].

For the compound `Cc1nc(N2CCN(C(=O)c3ccc(Cl)cc3)CC2)c(C#N)c2c1COC(C)(C)C2`, the cell count in [1] worked out at 522. The inhibition in assay [1] is 8.1% (inactive); in [2] it was 7% (inactive); in [4] it was 1.98% (inactive); in assay [9], 129% (active). The same compound returned a nuclei count in assay [2] of 95.8%. Besides, the results for the z-score in assay [3] (setting [10]), in assay [3] (setting [11]) and in [3] (setting [12]) were -0.225, -0.286 and 0.404, respectively. Also, the fluorescence slope in [5] is -0.335 (inactive); in assay [7] it was 0.00518 (inactive). Further, the NADPH fluorescence slope in assay [6] was -2.3e-05 (inactive). Besides, the outcome in [8] was inactive.

Consider `CCOC(=O)c1c(CN2CCN(CCO)CC2)n(C)c2cc(Br)c(OC)cc12`, for which the cell count in assay [1] turned out to be 380. Also, the inhibition in assay [1] was -7.5% (inactive); in assay [2], -1.9% (inactive); in [4], -2.29% (inactive); in assay [9], 26.8% (inactive). In assay [2], the nuclei count was determined as 103%. The values for the z-score in assay [3] (setting [10]), in [3] (setting [11]) and in assay [3] (setting [12]) were -0.09, 0.157 and 0.909, respectively. The fluorescence slope in assay [5] is -0.4 (inactive); in assay [7], 0.00459 (inactive). Besides, the NADPH fluorescence slope in [6] is 5.8e-06 (inactive). In addition, the compound was called inactive in assay [8].

`COC(=O)c1ccc(C2/C(=C(\O)c3cccc(OC)c3)C(=O)C(=O)N2CCCN2CCOCC2)cc1` (centres undefined): the cell count in assay [1] turned out to be 620. The inhibition was -10.1% (inactive) in assay [1], -57.4% (inactive) in assay [2], 20.2% (inactive) in assay [4] and 14.7% (inactive) in [9]. This compound also yielded a nuclei count in assay [2] of 150%. Further, the z-score in [3] (setting [10]) is 0.836; in assay [3] (setting [11]) it was -1.51; in assay [3] (setting [12]), -1.62. Moreover, the fluorescence slope in assay [5] is -0.507 (inactive); in assay [7] it was 0.00584 (inactive). Besides, the NADPH fluorescence slope in [6] is -2e-05 (inactive). In addition, in assay [8], the result was inactive.

As for `Cc1cc(=O)oc(C)c1C(=O)NCCc1ccccc1`, in assay [1], the cell count was 661. The inhibition in [1] was 9.3% (inactive); in [2], -1% (inactive); in assay [4] it was 5.35% (inactive); in assay [9], -7.3% (inactive). For the same compound, the nuclei count in assay [2] stood at 109%. Besides, the z-score in [3] (setting [10]) was -0.903; in assay [3] (setting [11]), 1.05; in assay [3] (setting [12]) it was 0.63. Besides, the fluorescence slope in assay [5] is -0.433 (inactive); in [7], 0.00484 (inactive). In assay [6], the NADPH fluorescence slope is -4.2e-05 (inactive). For the same compound, in assay [8], the result was inactive.

In the case of `Cc1ccc(N2C(=O)c3sc4nnc(C)c(=O)n4c3C2=O)cc1`, the cell count in [1] worked out at 637. Also, the inhibition was 1.3% (inactive) in [1], -129% (inactive) in [2], -7.86% (inactive) in assay [4] and 2.4% (inactive) in assay [9]. The same compound returned a nuclei count in assay [2] of 144%. Further, the z-score in assay [3] (setting [10]) is 0.278; in assay [3] (setting [11]), 1.58; in assay [3] (setting [12]), -1.15. Moreover, the values for the fluorescence slope in assay [5] and in assay [7] were -0.478 (inactive) and 0.00581 (inactive), respectively. Also, the NADPH fluorescence slope in assay [6] was -4e-05 (inactive). In addition, the result in assay [8] was inactive.

Regarding `CCOC(=O)c1c2c(c(=S)n(-c3ccccc3)c1N)CCC2`, in [1], the cell count was found to be 569. In addition, the inhibition was -8.6% (inactive) in assay [1], -65.1% (inactive) in assay [2], -3.95% (inactive) in assay [4] and 9.7% (inactive) in assay [9]. The nuclei count in assay [2] was 135%. Besides, the values for the z-score in assay [3] (setting [10]), in [3] (setting [11]) and in assay [3] (setting [12]) were -0.086, 1.03 and -0.638, respectively. Moreover, the fluorescence slope is -0.463 (inactive) in [5] and 0.00449 (inactive) in assay [7]. For the same compound, the NADPH fluorescence slope in assay [6] is -9.5e-05 (inactive). In addition, the call in [8] was inactive.

For the compound `CC(=O)NC(=O)Nc1sc(=S)n(C)c1C`, in assay [1], the cell count amounted to 329. In addition, the inhibition was -4.5% (inactive) in assay [1], -21.6% (inactive) in [2], 9.82% (inactive) in [4] and 30.1% (inactive) in [9]. Besides, the nuclei count in assay [2] was determined as 71.6%. Besides, the z-score in [3] (setting [10]) is 0.847; in assay [3] (setting [11]), -2.04; in assay [3] (setting [12]), 0.71. Further, the fluorescence slope in [5] is -0.515 (inactive); in [7], 0.00528 (inactive). Also, the NADPH fluorescence slope in assay [6] is 4.8e-06 (inactive). Moreover, in assay [8], the call was inactive.
